Data on 2 compounds can be found in ChEMBL document CHEMBL4406830, “Galloyl esters of trans-stilbenes are inhibitors of FASN with anticancer activity on non-small cell lung cancer cells” (Eur J Med Chem, 2019).

SMILES strings stand for the structures. pIC50: −log10 of the molar value. ≈ marks a conversion by molar mass, not a printed value. Calls of active or inactive are those of the source. The calls are words filed in the database; no cut-off is given here.

Series [1] deals with Fatty acid synthase (Homo sapiens) (UniProt P49327). The series is described as follows: Inhibition of FASN in human PC9 cells harboring FASN expression and EGFR delE746-A750 mutant assessed as disruption of AKT/FASN positive feedback loop by measuring decrease in ratio of phosphoAKT/AKT expression at 2 uM after 48 hrs by Western immunoblot based densitometric assay relative to control. The series is classed as cell-based. An outline of the steps:
(§1)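 PC-9 (2 µM) or H1703 (1 µM) cells were treated with compound, with or without lipid concentrate (1% v/v per figure legend), for 48 h. Cells were lysed in RIPA buffer and lysates run on SDS-PAGE western blots for FASN, AKT, phospho-AKT S473 and GAPDH. Bands were quantified by densitometry and normalised to untreated control.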

Series [2] has the same target. The series is described as follows: Inhibition of FASN in human PC9 cells harboring FASN expression and EGFR delE746-A750 mutant assessed as disruption of AKT/FASN positive feedback loop by measuring decrease in FASN expression at 5 uM after 48 hrs by Western immunoblot based densitometric assay relative to control. The series is classed as cell-based. The gist of the method:
(§2)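 PC-9 or H1703 cells were seeded at 8 × 10^5 per 100 mm dish and treated for 48 h at 1 or 5 µM (or 5, 50 and 100 µM). RIPA lysates were BCA-quantified and run on 8% SDS-PAGE, then transferred to PVDF. Blots were probed for FASN, AKT, phospho-AKT S473 and GAPDH and detected by ECL. Bands were quantified by densitometry and normalised to vehicle control.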

Series [3] shares this target. The series is described as follows: Inhibition of FASN in human PC9 cells harboring FASN expression and EGFR delE746-A750 mutant assessed as disruption of AKT/FASN positive feedback loop by measuring decrease in FASN expression after 48 hrs by Western immunoblot assay. The format is cell-based. An outline of the steps:
as §2

The nature of series [4]: Selectivity index, ratio of IC50 for human SAE cells lacking FASN expression to IC50 for human PC9 cells harboring FASN expression and EGFR delE746-A750 mutant. The gist of the method:
(§3)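 Index is the SAEC IC50 divided by the IC50 in the FASN-expressing NSCLC line. IC50s came from MTS viability after 72 h exposure at 37 °C, 5% CO2, DMSO 0.1% v/v. Absorbance was read at 490 nm after 2 h. The fit was % viability against log concentration, with 4 technical repeats and 3 independent experiments. NSCLC lines were grown in RPMI/10% FBS; SAEC in BEGM.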

Series [5] concerns the target Fatty acid synthase (Homo sapiens) (UniProt P49327). The series is described as follows: Inhibition of FASN in human NCI-H1703 cells expressing FASN assessed as disruption of AKT/FASN positive feedback loop by measuring decrease in FASN expression at 1 uM after 48 hrs in presence of exogenous lipid concentrate by Western immunoblot based densitometric assay relative to control. The format is cell-based. An outline of the steps: as §1
A general note: A western blot detects proteins with antibodies after separation by electrophoresis.

Series [6] is described as follows: Kinetic solubility of the compound in universal buffer at pH 7.4 measured at 25 degC after 24 hrs by UV/Visible spectroscopic analysis. The format is physicochemical. The settings on record: read-out: Kinetic_solubility.
The target of series [7] is Fatty acid synthase (Homo sapiens) (UniProt P49327). The series is described as follows: Inhibition of FASN in human NCI-H1703 cells expressing FASN assessed as disruption of AKT/FASN positive feedback loop by measuring decrease in ratio of phosphoAKT/AKT expression at 1 uM after 48 hrs by Western immunoblot based densitometric assay relative to control. The format is cell-based. An outline of the steps:
as §2

Series [8] can be described thus: Cytotoxicity against human SAE cells lacking FASN expression assessed as reduction in cell viability after 72 hrs by MTS assay. The format is cell-based. An outline of the steps:
(§4)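 ATCC-sourced cells. H1299, H1650, H1703 and PC-9 were grown in RPMI 1640 with 10% FBS. A549 was grown in high-glucose DMEM with 10% FBS and 1 mM pyruvate. SAEC was grown in BEGM. Cells were seeded at 3 × 10^3 per well (H1650 3.5 × 10^3) and left to attach overnight. Serial dilutions from DMSO stocks were added, 0.1% DMSO final, for 72 h at 37 °C, 5% CO2. Medium was replaced, MTS added, and A490 read after 2 h. IC50 was taken from % viability versus log concentration, 3 experiments.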
On the technique in general: Tetrazolium dyes change colour on reduction, which living cells bring about.

In another series the test system is PC-9. Briefly: Antiproliferative activity against human PC9 cells harboring FASN expression and EGFR delE746-A750 mutant assessed as reduction in cell viability after 72 hrs by MTS assay. The format is functional, cell-based. The settings on record: PC-9, 72 h. The gist of the method: as §4
In series [9] the target is Fatty acid synthase (Homo sapiens) (UniProt P49327). The series is described as follows: Inhibition of FASN in human PC9 cells harboring FASN expression and EGFR delE746-A750 mutant assessed as disruption of AKT/FASN positive feedback loop by measuring ratio of phosphoAKT/AKT expression at 2 uM after 48 hrs in presence of exogenous lipid concentrate by Western immunoblot based densitometric assay relative to control. The series is classed as cell-based. An outline of the steps: as §1
Chain of Fatty acid synthase (Homo sapiens) (P49327 whole entry, looked up): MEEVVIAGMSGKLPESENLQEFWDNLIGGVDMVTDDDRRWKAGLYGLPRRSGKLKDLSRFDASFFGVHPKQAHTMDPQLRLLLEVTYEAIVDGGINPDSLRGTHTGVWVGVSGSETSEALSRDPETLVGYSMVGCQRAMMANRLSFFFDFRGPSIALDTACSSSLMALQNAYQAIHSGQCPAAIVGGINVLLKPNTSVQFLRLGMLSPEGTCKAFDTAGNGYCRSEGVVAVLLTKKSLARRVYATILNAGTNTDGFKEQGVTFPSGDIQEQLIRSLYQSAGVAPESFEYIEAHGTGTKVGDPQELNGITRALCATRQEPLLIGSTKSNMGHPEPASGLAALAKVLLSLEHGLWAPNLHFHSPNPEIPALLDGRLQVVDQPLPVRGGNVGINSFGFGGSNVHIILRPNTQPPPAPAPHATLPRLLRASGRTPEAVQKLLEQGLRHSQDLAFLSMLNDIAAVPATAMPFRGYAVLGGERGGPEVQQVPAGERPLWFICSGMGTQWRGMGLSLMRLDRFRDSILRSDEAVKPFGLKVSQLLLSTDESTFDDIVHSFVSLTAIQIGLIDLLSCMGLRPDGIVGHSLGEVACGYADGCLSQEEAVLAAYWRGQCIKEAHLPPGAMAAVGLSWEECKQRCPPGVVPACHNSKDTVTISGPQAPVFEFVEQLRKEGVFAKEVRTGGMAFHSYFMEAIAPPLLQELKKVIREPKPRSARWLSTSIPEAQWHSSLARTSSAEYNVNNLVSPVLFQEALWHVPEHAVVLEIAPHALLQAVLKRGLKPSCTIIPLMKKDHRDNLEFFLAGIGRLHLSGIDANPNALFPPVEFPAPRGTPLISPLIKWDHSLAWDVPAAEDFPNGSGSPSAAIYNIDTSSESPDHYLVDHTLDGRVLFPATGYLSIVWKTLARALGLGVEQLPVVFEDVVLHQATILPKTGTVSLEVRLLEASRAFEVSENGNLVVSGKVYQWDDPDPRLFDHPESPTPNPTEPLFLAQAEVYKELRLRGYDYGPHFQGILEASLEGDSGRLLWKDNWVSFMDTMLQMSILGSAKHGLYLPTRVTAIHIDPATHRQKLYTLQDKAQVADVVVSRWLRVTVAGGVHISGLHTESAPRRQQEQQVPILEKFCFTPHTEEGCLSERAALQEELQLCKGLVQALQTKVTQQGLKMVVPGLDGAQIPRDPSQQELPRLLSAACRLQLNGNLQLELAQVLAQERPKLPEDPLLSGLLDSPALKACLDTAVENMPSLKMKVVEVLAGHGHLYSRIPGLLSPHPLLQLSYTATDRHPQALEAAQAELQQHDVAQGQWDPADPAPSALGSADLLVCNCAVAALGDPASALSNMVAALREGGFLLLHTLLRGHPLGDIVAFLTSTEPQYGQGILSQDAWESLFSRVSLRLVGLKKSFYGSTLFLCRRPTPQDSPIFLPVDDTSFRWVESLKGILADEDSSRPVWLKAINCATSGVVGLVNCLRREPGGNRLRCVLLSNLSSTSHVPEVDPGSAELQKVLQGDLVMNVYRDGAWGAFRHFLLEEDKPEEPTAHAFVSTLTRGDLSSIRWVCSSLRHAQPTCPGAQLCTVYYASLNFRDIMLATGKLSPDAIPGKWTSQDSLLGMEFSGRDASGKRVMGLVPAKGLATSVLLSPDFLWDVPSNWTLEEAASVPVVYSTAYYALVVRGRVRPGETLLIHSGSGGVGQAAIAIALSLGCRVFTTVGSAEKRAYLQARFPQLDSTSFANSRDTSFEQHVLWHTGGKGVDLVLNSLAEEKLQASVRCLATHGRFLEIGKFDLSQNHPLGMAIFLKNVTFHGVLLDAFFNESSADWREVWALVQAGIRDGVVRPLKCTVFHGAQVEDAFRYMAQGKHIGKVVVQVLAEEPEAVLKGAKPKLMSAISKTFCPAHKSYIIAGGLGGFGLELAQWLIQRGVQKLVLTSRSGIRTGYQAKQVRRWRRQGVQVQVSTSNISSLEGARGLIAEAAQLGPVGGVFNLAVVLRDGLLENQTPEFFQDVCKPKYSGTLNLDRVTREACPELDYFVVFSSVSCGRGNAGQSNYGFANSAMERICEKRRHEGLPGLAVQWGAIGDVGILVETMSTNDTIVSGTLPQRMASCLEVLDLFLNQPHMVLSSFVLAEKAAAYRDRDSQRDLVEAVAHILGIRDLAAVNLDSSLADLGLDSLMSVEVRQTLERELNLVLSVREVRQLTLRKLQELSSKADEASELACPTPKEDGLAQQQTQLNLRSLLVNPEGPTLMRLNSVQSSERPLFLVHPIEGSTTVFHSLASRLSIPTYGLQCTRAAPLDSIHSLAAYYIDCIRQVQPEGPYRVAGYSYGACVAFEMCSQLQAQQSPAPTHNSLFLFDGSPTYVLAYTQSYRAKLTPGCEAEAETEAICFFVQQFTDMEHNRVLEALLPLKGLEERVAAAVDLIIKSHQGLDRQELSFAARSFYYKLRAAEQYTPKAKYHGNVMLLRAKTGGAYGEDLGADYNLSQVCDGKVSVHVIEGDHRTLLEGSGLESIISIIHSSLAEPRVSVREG

Series [10] shares this target. Briefly: Inhibition of FASN in human NCI-H1703 cells expressing FASN assessed as disruption of AKT/FASN positive feedback loop by measuring ratio of phosphoAKT/AKT expression at 1 uM after 48 hrs in presence of exogenous lipid concentrate by Western immunoblot based densitometric assay relative to control. The format is cell-based. The gist of the method:
as §1

The test system of another series is NCI-H1650. Briefly: Antiproliferative activity against human NCI-H1650 cells expressing FASN assessed as reduction in cell viability after 72 hrs by MTS assay. The format is functional, cell-based. The settings on record: NCI-H1650, 72 h. An outline of the steps: as §4
Series [11] deals with Fatty acid synthase (Homo sapiens) (UniProt P49327). The series is described as follows: Inhibition of FASN in human PC9 cells harboring FASN expression and EGFR delE746-A750 mutant assessed as disruption of AKT/FASN positive feedback loop by measuring FASN expression at 2 uM after 48 hrs in presence of exogenous lipid concentrate by Western immunoblot based densitometric assay relative to control. The format is cell-based. The gist of the method:
as §1

Series [12] shares this target. The series is described as follows: Inhibition of FASN in human NCI-H1703 cells expressing FASN assessed as disruption of AKT/FASN positive feedback loop by measuring decrease in phosphorylated AKT expression at 5 uM after 48 hrs by Western immunoblot based densitometric assay relative to control. The format is cell-based. The gist of the method: as §2
The subject of series [13] is NCI-H1703. Briefly: Antiproliferative activity against human NCI-H1703 cells expressing FASN assessed as cell viability at 1 uM after 72 hrs in presence of exogenous lipid concentrate by MTS assay. The format is functional, cell-based. The gist of the method:
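Cells were treated as in the MTS viability assay. After 6 h, chemically defined lipid concentrate was added to 2% v/v final. Incubation continued for a further 72 h, then viability was read by MTS at 490 nm. Cells were treated at 2 µM (PC-9) or 1 µM (H1703). Mean ± SD, n = 3, compared with compound alone.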

Series [14] has as its system NCI-H1703. Briefly: Induction of apoptosis in human NCI-H1703 cells expressing FASN assessed as increase in late apoptotic cells at 5 uM after 72 hrs by Annexin-V FITC/PI staining-based flow cytometry. The series is classed as functional, cell-based. Background: A flow cytometer gives signals particle by particle.
Series [15] is described as follows: Selectivity index, ratio of IC50 for human SAE cells lacking FASN expression to IC50 for human NCI-H1650 cells expressing FASN. An outline of the steps:
as §3

The pIC50 is −log10 of the IC50, conventionally taken in molar units. As to `O=C(Oc1ccc(/C=C/c2cccc(OC(=O)c3cc(O)c(O)c(O)c3)c2)cc1)c1cc(O)c(O)c(O)c1`, the Ratio in [1] was 0.12; in [2] it was 0.65; in [5], 1.64; in series [7], 0.16; in series [9], 0.87; in series [10] it was 0.61. In addition, the Ratio in series [11] amounted to 0.62; in [12], 0.04. Also, the inhibition result in [3] was “Dose-dependent effect”. Also, the “Ratio IC50” value is recorded as 1.4 in series [4] and 0.5 in series [15]. Moreover, in series [6], the solubility kinetic at 24 h was determined as 6 µM (≈ 3.1 µg/mL). The pIC50 in [8] is 5.17; with PC-9, 5.30; in the series with NCI-H1650 it was 4.90. The inhibition result with NCI-H1703 [13] was “inactive”. In addition, the outcome with NCI-H1703 [14] was Active.

`O=C(Oc1ccc(/C=C/c2ccc(OC(=O)c3cc(O)c(O)c(O)c3)cc2)cc1)c1cc(O)c(O)c(O)c1`: the Ratio amounted to 0.13 in series [1]; 0.49 in series [2]; 0.74 in series [5]; 0.04 in [7]; 0.57 in series [9]; 0.62 in series [10]. The Ratio stood at 0.55 in [11] and 0.001 in series [12]. Also, the inhibition entry in series [3] was “Dose-dependent effect”. In addition, the “Ratio IC50” value was determined as 2.2 in series [4] and 2 in series [15]. Further, the solubility kinetic at 24 h in [6] was found to be 2.5 µM (≈ 1.29 µg/mL). Besides, the values for the pIC50 (in series [8]; in the series with PC-9; in the series with NCI-H1650) were 5.30, 5.64 and 5.60, respectively. In addition, in the series on NCI-H1703 [13], the inhibition result is “inactive”. Besides, the result in the series on NCI-H1703 [14] was Active.
